# Measured values reported in PubChem BioAssay AID602172 (The Scripps Research Institute Molecular Screening Center, 2012).
# pEC50: −log10 of the molar value. Active and inactive are the calls of the source.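 Rule for the calls: active = DNA binding activation reaching at least 20% of the dioxin reference response; inactive = the rest.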
# Molecular target: Aryl hydrocarbon receptor (Cavia porcellus)
# Experiment: AHR transformation and DRE binding stimulation – cell lysate, guinea pig liver cytosol, radiometric EMSA, mechanism study for AHR activator project, late-stage follow-up (AID 602172)
# Conditions: radiometric gel
# Summary of the method: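 Material: guinea pig hepatic cytosol / Amount: cytosol at 8 mg protein per mL / Medium: HEDG buffer at pH 7.5 / Reagent: radiolabeled DRE DNA probe with poly[dI·dC] / Timing: compound exposure of cytosol 2.5 h, room temperature / Technique: radiometric EMSA with phosphorimaging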
row,pEC50,SMILES
1,6.30,Cc1ccc(-c2cc(-c3cccs3)[nH]n2)c(O)c1
2,6.00,Cc1nc(N)nc(Nc2ccc(Cl)cc2)c1Br

# Same assay, conditions: radiometric gel, at 10 µM, hits give high values
row,SMILES,DNA binding activation (% of TCDD)
1,O=C(Nc1ccon1)c1cnc2sccn2c1=O,21%
2,CN(C)c1nc(N)nc(-c2nc3ccccc3s2)n1,58.6%
3,CCOc1ccccc1NC(=O)c1ccc2nccnc2c1,20% (inactive)
4,CCC(=O)Nc1cc(OC)c(NC(=O)c2ccccc2)cc1OC,7% (inactive)
5,COc1ccccc1NC(=O)Nc1cccnc1,10% (inactive)
6,CCCC(=O)Nc1nn(C)c2nc3cc(C)ccc3cc12,12.1% (inactive)
7,Cc1ccc(Nc2ncccc2C(N)=O)cc1,17.6% (inactive)
8,Cc1nnc(N2C(=O)c3cccc4c([N+](=O)[O-])ccc(c34)C2=O)s1,3.7% (inactive)
9,Cc1cc(Nc2ccc(Br)cc2)n2nc(C)nc2n1,8.6% (inactive)
10,COc1cc2ccccc2cc1C(=O)Nc1ccc(C)cc1,67.8%
11,COC(=O)c1ccccc1NC(=O)Cn1ccnc1,5.2% (inactive)
12,O=C1c2ccccc2-c2nc3ccccc3nc21,59.4%
13,CCOC(=O)Cc1cc(-c2ccc(O)cc2)nc2ccc3ccccc3c12,15.3% (inactive)
14,COc1ccc(C(=O)Nc2cc(OC)c(NC(=O)c3ccco3)cc2OC)cc1,10% (inactive)
15,Cc1ccccc1-c1nc(-c2cccnc2)no1,40.4%
16,COc1ccccc1NC(=O)c1ccc(C(=O)Nc2ccccc2OC)nc1,6.4% (inactive)
17,COc1ccc(NC(=O)c2cccc3c(Br)cccc23)cc1,18% (inactive)
18,COc1cc2c(cc1NC(=O)Nc1ccc(C)cc1)oc1ccccc12,17% (inactive)
19,CCOc1ccc(NC(=O)c2cc3ccccc3cc2OC)cc1,46.8%

# Further lines, results first:
row,DNA binding activation (% of TCDD),SMILES
1,8.2% (inactive),CCOc1ccc(-c2cc(C)n3nc(C(N)=O)cc3n2)cc1
2,5.4% (inactive),CN1CCN(CCCNC(=O)c2cc3c(-c4ccc(Cl)cc4)nn(C)c3s2)CC1
3,21.6%,O=C(Nc1cccc(Cl)c1)c1cccnn1
4,42%,COc1ccccc1C(=O)Nc1ccc(N2CCCCC2)cc1
5,15% (inactive),COc1ccccc1NC(=O)c1ccc2c(c1)nnn2C
6,27.8%,Cn1c(C(=O)N2CCC(C(N)=O)CC2)cc2cc(Cl)ccc21
7,3.2% (inactive),O=C(CN1CCOCC1)Nc1nc2ccc([N+](=O)[O-])cc2s1
8,37%,Cn1c(N)c(C(=O)Nc2ccccc2F)sc1=S
9,20.2%,COc1ccc(Cl)cc1C(=O)Nc1ccc(N(C)C(C)=O)cc1
10,4.4% (inactive),Cc1c(-c2ccn[nH]2)cc(NC(=O)c2ccc(Cl)cc2)c(=O)n1N
11,7.8% (inactive),Cc1csc(SCC(=O)Nc2ccc(Cl)cn2)n1
12,5.3% (inactive),CC(=O)c1ccc(NC(=O)c2cc(Cl)nc3ccccc23)cc1
